Data published in ChEMBL document CHEMBL4393701, “Appendix A. dithioloquinolinethiones as new potential multitargeted antibacterial and antifungal agents: Synthesis, biological evaluation and molecular docking studies” (2019).
Values after ≈ are worked out from the molar mass of the structure shown.

Assays:
[1] = test system: Staphylococcus aureus; assay: Antibacterial activity against Staphylococcus aureus ATCC 6538 after 24 hrs by iodonitrotetrazolium chloride dye based microdilution method; type: functional; conditions: ATCC 6538, 24 h
Outline: (§1)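 Fresh overnight cultures adjusted spectrophotometrically to 1×10^5 CFU/mL, giving 1.0×10^4 CFU per well in tryptic soy broth. Compounds were dissolved in 5% DMSO and tested at 0.001-1.0 mg/ml by serial dilution; 5% DMSO was the negative control. After 24 h at 37 °C, 0.2 mg/mL INT solution was added for 30 min at 37 °C and OD read at 655 nm. MIC is the lowest concentration giving significant growth inhibition versus the positive control. Duplicates, repeated three times.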

[2] = test system: Micrococcus flavus; assay: Bactericidal activity against Micrococcus flavus ATCC 10240 incubated for 24 hrs followed by re-plating on tryptic soy broth; type: functional; conditions: ATCC 10240, 24 h
Outline: (§2)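 Bacteria were grown in tryptic soy broth, 1.0×10^4 CFU per well, with compounds in 5% DMSO at 0.001-1.0 mg/ml for 24 h at 37 °C. Then 10 µL was subcultured into fresh TSB. MBC is the lowest concentration showing no growth after subculture, taken as 99.5% kill of the original inoculum. Duplicates, repeated three times.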

[3] = test system: Bacillus cereus; assay: Bactericidal activity against Bacillus cereus clinical isolate incubated for 24 hrs followed by re-plating on tryptic soy broth; type: functional; outline: as §2
[4] = test system: Trichoderma viride; assay: Antifungal activity against Trichoderma viride IAM 5061 after 72 hrs by microdilution technique; type: functional; conditions: IAM 5061, 72 h
Outline: (§3)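 Spores were washed off malt agar with 0.85% saline containing 0.1% Tween 80 and adjusted to about 1.0×10^5 per well. Compounds in 5% DMSO were serially diluted (0.001-1.0 mg/ml) in malt broth with inoculum. Plates were shaken at 160 rpm for 72 h at 28 °C. MIC is the lowest concentration without visible growth under a binocular microscope. Three independent experiments in duplicate.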

[5] = test system: Aspergillus versicolor; assay: Fungicidal activity against Aspergillus versicolor ATCC 11730 incubated for 72 hrs followed by sub-culturing on broth malt medium and measured after 72 hrs; type: functional; conditions: ATCC 11730, 72 h
Outline: (§4)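 After 72 h exposure in malt broth, 2 µL from test wells was subcultured into wells holding 100 µL broth and incubated a further 72 h at 28 °C. MFC is the lowest concentration with no visible growth, taken as 99.5% kill of the original inoculum. Three independent experiments in duplicate.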

[6] = test system: Trichoderma viride; assay: Fungicidal activity against Trichoderma viride IAM 5061 incubated for 72 hrs followed by sub-culturing on broth malt medium and measured after 72 hrs; type: functional; conditions: IAM 5061, 72 h; outline: as §4
[7] = test system: Enterobacter cloacae; assay: Antibacterial activity against Enterobacter cloacae clinical isolate after 24 hrs by iodonitrotetrazolium chloride dye based microdilution method; type: functional; outline: as §1
[8] = test system: Salmonella typhimurium; assay: Bactericidal activity against Salmonella typhimurium ATCC 13311 incubated for 24 hrs followed by re-plating on tryptic soy broth; type: functional, Salmonella enterica subsp. enterica serovar Typhimurium; conditions: Salmonella enterica, ATCC 13311, 24 h; outline: as §2
[9] = test system: Aspergillus ochraceus; assay: Antifungal activity against Aspergillus ochraceus ATCC 12066 after 72 hrs by microdilution technique; type: functional; conditions: ATCC 12066, 72 h; outline: as §3
[10] = test system: Escherichia coli; assay: Antibacterial activity against Escherichia coli ATCC 35210 after 24 hrs by iodonitrotetrazolium chloride dye based microdilution method; type: functional; conditions: ATCC 35210, 24 h; outline: as §1
[11] = test system: Penicillium cyclopium; assay: Antifungal activity against Penicillium verrucosum var. cyclopium food isolate after 72 hrs by microdilution technique; type: functional; outline: as §3
[12] = test system: Aspergillus fumigatus; assay: Fungicidal activity against Aspergillus fumigatus ATCC 1022 incubated for 72 hrs followed by sub-culturing on broth malt medium and measured after 72 hrs; type: functional; conditions: ATCC 1022, 72 h; outline: as §4
[13] = test system: Aspergillus versicolor; assay: Antifungal activity against Aspergillus versicolor ATCC 11730 after 72 hrs by microdilution method; type: functional; conditions: ATCC 11730, 72 h; outline: as §3
[14] = test system: Penicillium ochrochloron; assay: Antifungal activity against Penicillium ochrochloron ATCC 9112 after 72 hrs by microdilution technique; type: functional; conditions: ATCC 9112, 72 h; outline: as §3
[15] = test system: Micrococcus flavus; assay: Antibacterial activity against Micrococcus flavus ATCC 10240 after 24 hrs by iodonitrotetrazolium chloride dye based microdilution method; type: functional; conditions: ATCC 10240, 24 h; outline: as §1
[16] = test system: Pseudomonas aeruginosa; assay: Antibacterial activity against Pseudomonas aeruginosa ATCC 27853 after 24 hrs by iodonitrotetrazolium chloride dye based microdilution method; type: functional; conditions: ATCC 27853, 24 h; outline: as §1
[17] = Antifungal activity against Penicillium funiculosum ATCC 36839 after 72 hrs by microdilution technique; type: functional; conditions: Talaromyces pinophilus, ATCC 36839, 72 h; outline: as §3
[18] = Fungicidal activity against Penicillium funiculosum ATCC 36839 incubated for 72 hrs followed by sub-culturing on broth malt medium and measured after 72 hrs; type: functional; conditions: Talaromyces pinophilus, ATCC 36839, 72 h; outline: as §4
[19] = test system: Escherichia coli; assay: Bactericidal activity against Escherichia coli ATCC 35210 incubated for 24 hrs followed by re-plating on tryptic soy broth; type: functional; conditions: ATCC 35210, 24 h; outline: as §2
[20] = test system: Aspergillus niger; assay: Fungicidal activity against Aspergillus niger ATCC 6275 incubated for 72 hrs followed by sub-culturing on broth malt medium and measured after 72 hrs; type: functional; conditions: ATCC 6275, 72 h; outline: as §4
[21] = test system: Aspergillus niger; assay: Antifungal activity against Aspergillus niger ATCC 6275 after 72 hrs by microdilution technique; type: functional; conditions: ATCC 6275, 72 h; outline: as §3
[22] = test system: Staphylococcus aureus; assay: Bactericidal activity against Staphylococcus aureus ATCC 6538 incubated for 24 hrs followed by re-plating on tryptic soy broth; type: functional; conditions: ATCC 6538, 24 h; outline: as §2
[23] = test system: Penicillium cyclopium; assay: Fungicidal activity against Penicillium verrucosum var. cyclopium food isolate incubated for 72 hrs followed by sub-culturing on broth malt medium and measured after 72 hrs; type: functional; outline: as §4
[24] = test system: Salmonella typhimurium; assay: Antibacterial activity against Salmonella typhimurium ATCC 13311 after 24 hrs by iodonitrotetrazolium chloride dye based microdilution method; type: functional, Salmonella enterica subsp. enterica serovar Typhimurium; conditions: Salmonella enterica, ATCC 13311, 24 h; outline: as §1
[25] = test system: Bacillus cereus; assay: Antibacterial activity against Bacillus cereus clinical isolate after 24 hrs by iodonitrotetrazolium chloride dye based microdilution assay; type: functional; outline: as §1
[26] = test system: Enterobacter cloacae; assay: Bactericidal activity against Enterobacter cloacae incubated for 24 hrs followed by re-plating on tryptic soy broth; type: functional; outline: as §2
[27] = test system: Listeria monocytogenes; assay: Antibacterial activity against Listeria monocytogenes NCTC 7973 after 24 hrs by iodonitrotetrazolium chloride dye based microdilution method; type: functional; conditions: NCTC 7973, 24 h; outline: as §1
[28] = test system: Pseudomonas aeruginosa; assay: Bactericidal activity against Pseudomonas aeruginosa ATCC 27853 incubated for 24 hrs followed by re-plating on tryptic soy broth; type: functional; conditions: ATCC 27853, 24 h; outline: as §2
[29] = test system: Aspergillus fumigatus; assay: Antifungal activity against Aspergillus fumigatus ATCC 1022 after 72 hrs by microdilution technique; type: functional; conditions: ATCC 1022, 72 h; outline: as §3
[30] = test system: Penicillium ochrochloron; assay: Fungicidal activity against Penicillium ochrochloron ATCC 9112 incubated for 72 hrs followed by sub-culturing on broth malt medium and measured after 72 hrs; type: functional; conditions: ATCC 9112, 72 h; outline: as §4
[31] = test system: Listeria monocytogenes; assay: Bactericidal activity against Listeria monocytogenes NCTC 7973 incubated for 24 hrs followed by re-plating on tryptic soy broth; type: functional; conditions: NCTC 7973, 24 h; outline: as §2
[32] = test system: Aspergillus ochraceus; assay: Fungicidal activity against Aspergillus ochraceus ATCC 12066 incubated for 72 hrs followed by sub-culturing on broth malt medium and measured after 72 hrs; type: functional; conditions: ATCC 12066, 72 h; outline: as §4

Compound	MIC [1]	MBC [2]	MBC [3]	MIC [4]	MFC [5]	MFC [6]	MIC [7]	MBC [8]	MIC [9]	MIC [10]	MIC [11]	MFC [12]	MIC [13]	MIC [14]	MIC [15]	MIC [16]	MIC [17]	MFC [18]	MBC [19]	MFC [20]	also measured
CCOc1ccc2c(c1)-c1c(ssc1=S)C(C)(C)N2C(=O)c1ccc(Cl)c([N+](=O)[O-])c1	30.4 µM (≈ 15 µg/mL)	60.9 µM (≈ 30 µg/mL)	60.9 µM (≈ 30 µg/mL)	1.22 ×10⁻² mM	24.3 ×10⁻² mM	1.62 ×10⁻² mM	30.4 µM (≈ 15 µg/mL)	60.9 µM (≈ 30 µg/mL)	1.62 ×10⁻² mM	30.4 µM (≈ 15 µg/mL)	24.3 ×10⁻² mM	12.2 ×10⁻² mM	12.2 ×10⁻² mM	1.22 ×10⁻² mM	30.4 µM (≈ 15 µg/mL)	30.4 µM (≈ 15 µg/mL)	3.04 ×10⁻² mM	6.09 ×10⁻² mM	60.9 µM (≈ 30 µg/mL)	6.09 ×10⁻² mM	MIC [21]: 2.23 ×10⁻² mM; MBC [22]: 60.9 µM (≈ 30 µg/mL); MFC [23]: 48.7 ×10⁻² mM; MIC [24]: 30.4 µM (≈ 15 µg/mL); MIC [25]: 30.4 µM (≈ 15 µg/mL); MBC [26]: 60.9 µM (≈ 30 µg/mL); MIC [27]: 30.4 µM (≈ 15 µg/mL); MBC [28]: 60.9 µM (≈ 30 µg/mL); MIC [29]: 4.46 ×10⁻² mM; MFC [30]: 1.62 ×10⁻² mM; MBC [31]: 60.9 µM (≈ 30 µg/mL); MFC [32]: 3.04 ×10⁻² mM
COc1cc2c(c([N+](=O)[O-])c1)NC(C)(C)c1ssc(=S)c1-2	88.1 µM (≈ 30 µg/mL)	176 µM (≈ 59.9 µg/mL)	88.1 µM (≈ 30 µg/mL)	3.23 ×10⁻² mM	8.81 ×10⁻² mM	4.41 ×10⁻² mM	88.1 µM (≈ 30 µg/mL)	352 µM (≈ 120 µg/mL)	2.35 ×10⁻² mM	132 µM (≈ 45 µg/mL)	6.46 ×10⁻² mM	35.2 ×10⁻² mM	4.41 ×10⁻² mM	4.41 ×10⁻² mM	132 µM (≈ 44.9 µg/mL)	88.1 µM (≈ 30 µg/mL)	4.41 ×10⁻² mM	8.81 ×10⁻² mM	176 µM (≈ 59.9 µg/mL)	8.81 ×10⁻² mM	MIC [21]: 4.41 ×10⁻² mM; MBC [22]: 176 µM (≈ 59.9 µg/mL); MFC [23]: 17.6 ×10⁻² mM; MIC [24]: 176 µM (≈ 60 µg/mL); MIC [25]: 44.1 µM (≈ 15 µg/mL); MBC [26]: 176 µM (≈ 59.9 µg/mL); MIC [27]: 176 µM (≈ 59.9 µg/mL); MBC [28]: 176 µM (≈ 60 µg/mL); MIC [29]: 17.6 ×10⁻² mM; MFC [30]: 8.81 ×10⁻² mM; MBC [31]: 352 µM (≈ 120 µg/mL); MFC [32]: 4.41 ×10⁻² mM
